Data published in ChEMBL document CHEMBL4402593, “Fragment-Based Design of Mycobacterium tuberculosis InhA Inhibitors” (J Med Chem, 2020).
Active and inactive are the calls of the source. The calls are words filed in the database; no cut-off is given here.

Assays:
[1] = target: T1, Enoyl-[acyl-carrier-protein] reductase [NADH] (Mycobacterium tuberculosis) (UniProt P9WGR1); assay: Binding affinity to hexahistidine-SUMO tagged Mycobacterium tuberculosis InhA expressed in Escherichia coli BL21(DE3) at 1 mM in presence of 0.5 mM NAD+ by NMR spectroscopy
T1 sequence (whole entry): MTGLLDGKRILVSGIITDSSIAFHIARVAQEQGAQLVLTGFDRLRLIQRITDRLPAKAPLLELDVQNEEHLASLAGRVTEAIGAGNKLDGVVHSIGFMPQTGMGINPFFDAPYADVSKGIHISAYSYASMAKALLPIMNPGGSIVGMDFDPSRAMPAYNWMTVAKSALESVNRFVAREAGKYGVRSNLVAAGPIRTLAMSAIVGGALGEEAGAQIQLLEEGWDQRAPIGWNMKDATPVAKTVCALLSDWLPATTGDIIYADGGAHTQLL
Outline: (§1)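 Ligand-observed NMR binding (CPMG T2 relaxation, WaterLOGSY, STD): 20 μM InhA (His6-SUMO tag removed by Ulp1, then gel-filtered) with 0.5 mM NAD+ and fragment at 1 mM. All three techniques were run on each fragment to validate thermal-shift hits.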

[2] = target: T1, Enoyl-[acyl-carrier-protein] reductase [NADH] (Mycobacterium tuberculosis); assay: Binding affinity to hexahistidine-SUMO tagged Mycobacterium tuberculosis InhA expressed in Escherichia coli BL21(DE3) at 1 mM in presence of 0.5 mM NAD+ by WaterLOGSY NMR analysis; outline: as §1
[3] = target: T1, Enoyl-[acyl-carrier-protein] reductase [NADH] (Mycobacterium tuberculosis); assay: (§2) Inhibition of hexahistidine-SUMO tagged Mycobacterium tuberculosis InhA expressed in Escherichia coli BL21(DE3) at 2 mM preincubated for 10 mins with NADH before addition of 2-trans-octanoyl-CoA as substrate and measured after 20 mins by NADH oxidation detection based colorimetric assay relative to control
Outline: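 InhA 100 nM in PIPES pH 7.5/NaCl/EDTA was preincubated 10 min with 0.25 mM NADH and fragment (1% DMSO). Reaction started with 1.5 mM 2-trans-octanoyl-CoA. A340 decrease was followed for 20 min.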

[4] = target: T1, Enoyl-[acyl-carrier-protein] reductase [NADH] (Mycobacterium tuberculosis); assay: Binding affinity to hexahistidine-SUMO tagged Mycobacterium tuberculosis InhA expressed in Escherichia coli BL21(DE3) at 1 mM in presence of 0.5 mM NAD+ by CPMG NMR analysis; outline: as §1
[5] = target: T1, Enoyl-[acyl-carrier-protein] reductase [NADH] (Mycobacterium tuberculosis); assay: Inhibition of InhA in Mycobacterium tuberculosis H37Ra assessed as accumulation of trehalose monomycolates at 200 uM incubated for 48 hrs using [14C]acetate by TLC based metabolic labeling assay relative to control
Outline: (§3)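 H37Ra was grown statically at 37 °C in 7H9/ADC/0.05% Tween 80 to OD600 0.290. Compound was added at 200 μM final (1% DMSO), with isoniazid 40 μM as control inhibitor. After 24 h shaking, 14C acetate (0.5 μCi/mL) was added for another 24 h. Total lipids were extracted with chloroform/methanol and washed biphasically. TLC in chloroform/methanol/water 20:4:0.5, then autoradiography.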

[6] = target: T1, Enoyl-[acyl-carrier-protein] reductase [NADH] (Mycobacterium tuberculosis); assay: Inhibition of InhA in Mycobacterium tuberculosis H37Ra assessed as reduction in mycolic acids synthesis by measuring MAME level at 200 uM incubated for 48 hrs using [14C]acetate by TLC based metabolic labeling assay relative to control
Outline: (§4)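 H37Ra in 7H9/ADC/Tween 80 at OD600 0.290 received compound at 200 μM final (1% DMSO), with isoniazid 40 μM as control. After 24 h, 14C acetate (0.5 μCi/mL) was added for a further 24 h. FAMEs and MAMEs were prepared from whole cells, loaded normalised to OD600, separated by TLC, and detected by autoradiography.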

[7] = target: T1, Enoyl-[acyl-carrier-protein] reductase [NADH] (Mycobacterium tuberculosis); assay: Inhibition of InhA in Mycobacterium tuberculosis H37Ra assessed as decrease in trehalose dimycolates level at 200 uM incubated for 48 hrs using [14C]acetate by TLC based metabolic labeling assay relative to control; outline: as §3
[8] = target: T1, Enoyl-[acyl-carrier-protein] reductase [NADH] (Mycobacterium tuberculosis); assay: Inhibition of InhA in Mycobacterium tuberculosis H37Ra assessed as reduction in mycolic acids synthesis by measuring FAME level at 200 uM incubated for 48 hrs using [14C]acetate by TLC based metabolic labeling assay relative to control; outline: as §4
[9] = target: T1, Enoyl-[acyl-carrier-protein] reductase [NADH] (Mycobacterium tuberculosis); assay: as §2, with “at 0.1” for “at 2”
Outline: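 Percent inhibition at 100 μM: tag-cleaved InhA (100 nM) in 30 mM PIPES pH 7.5, 50 mM NaCl, 0.1 mM EDTA was preincubated 10 min at room temperature with 0.25 mM NADH and compound (1% DMSO). Reaction started with 1.5 mM 2-trans-octanoyl-CoA final. NADH oxidation was read at 340 nm for 20 min.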

[10] = target: T2, Enoyl-[acyl-carrier-protein] reductase [NADH] (Mycobacterium tuberculosis, UniProt P9WGR1); assay: Inhibition of hexahistidine-SUMO tagged Mycobacterium tuberculosis InhA expressed in Escherichia coli BL21(DE3) at preincubated for 10 mins with NADH before addition of 2-trans-octanoyl-CoA as substrate and measured after 20 mins by NADH oxidation detection based colorimetric assay
T2 sequence (P9WGR1 whole entry): T1 sequence (whole entry)

Structure (SMILES)	Activity [1]	Activity [2]	inhibition [3]	Activity [4]	inhibition [5]	inhibition [6]	inhibition [7]	inhibition [8]	inhibition [9] [%]	IC50 [10] [µM]
O=C(O)c1ccccc1C(=O)c1ccc(Cl)c([N+](=O)[O-])c1	Active	Active	inactive	Active						
NCc1cccc(NS(=O)(=O)c2cc3ccccc3s2)c1					inactive	inactive	inactive	inactive		
NCc1cccc(NS(=O)(=O)/C=C/c2cccc(C(F)(F)F)c2)c1					Active	Active	Active	Active		
NCc1ccc(NS(=O)(=O)/C=C/c2cccc(C(F)(F)F)c2)cc1					inactive	inactive	inactive	inactive		
NC(=O)c1cccc(NS(=O)(=O)/C=C/c2cccc(C(F)(F)F)c2)c1									0	
Cc1c(S(=O)(=O)Nc2cccc(CN)c2)sc2ccc(F)cc12					inactive	inactive	inactive	inactive		
Cc1c(S(=O)(=O)Nc2cccc(CN)c2)sc2ccc(Cl)cc12					inactive	inactive	inactive	inactive		
NCc1cccc(NS(=O)(=O)c2cc3ccccc3o2)c1					inactive	inactive	inactive	inactive		22
O=C(O)/C=C/c1cccc(C(F)(F)F)c1	Active	Active		Active						
O=C(O)c1cc2ccccc2cc1O	Active	Active	inactive	Active						
NNC(=O)c1ccncc1						100%		100%		
O=C(O)c1ccccc1-n1cccn1	Active	Active	inactive	Active						
O=C(O)CCc1cccc(Cl)c1	Active	Active	inactive	Active						
